The source made the active and inactive calls. The rule behind the calls is not given here.
Experiments:
[1] = Growth inhibition of human […] cells assessed as cell growth at 10 uM relative to untreated control; assay type: functional; conditions: read-out: Activity
NCI-H522 [2] = experiment: Growth inhibition of human NCI-H522 cells assessed as cell growth at 10 uM relative to untreated control; assay type: functional; conditions: read-out: Activity
BT-549 = experiment: Growth inhibition of human BT549 cells assessed as cell growth at 100 nM relative to untreated control; assay type: functional; conditions: read-out: Activity
[3] = biological target: DNA (cytosine-5)-methyltransferase 3B (Homo sapiens) (UniProt Q9UBC3); experiment: Binding affinity to DNMT3b in human PC3 cells cytoplasm at 5 uM after 1 hr by antibody staining; assay type: cell-based; conditions: PC-3
Method in brief: (§1)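 PC-3 cells were plated overnight on fibronectin/[…]-coated slides and treated with 5 μM compound or DMSO for 1-6 h. Cells were PBS-washed, fixed in 4% formaldehyde, and stained with propidium iodide (nuclei) and anti-DNMT3a or anti-DNMT3b antibody. The compound was excited at 725 nm by multiphoton laser and imaged through a 500-550 nm filter by confocal microscopy.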

M14 = experiment: Growth inhibition of human M14 cells assessed as cell growth at 1 nM relative to untreated control; assay type: functional; conditions: read-out: Activity
NCI/ADR-RES [4] = experiment: Growth inhibition of human NCI/ADR-RES cells assessed as cell growth at 1 nM relative to untreated control; assay type: functional; conditions: read-out: Activity
MDA-MB-435 [5] = experiment: Growth inhibition of human MDA-MB-435 cells assessed as cell growth at 10 nM relative to untreated control; assay type: functional; conditions: read-out: Activity
A549 = experiment: Growth inhibition of human A549 cells assessed as cell growth at 1 uM relative to untreated control; assay type: functional; conditions: read-out: Activity
SK-MEL-5 [6] = experiment: Growth inhibition of human SK-MEL-5 cells assessed as cell growth at 100 nM relative to untreated control; assay type: functional; conditions: read-out: Activity
IGROV-1 = experiment: Growth inhibition of human IGROV1 cells assessed as cell growth at 1 uM relative to untreated control; assay type: functional; conditions: read-out: Activity
Malme-3M [7] = experiment: Growth inhibition of human MALME-3M cells assessed as cell growth at 1 uM relative to untreated control; assay type: functional; conditions: read-out: Activity
MDA-MB-435 [8] = experiment: Growth inhibition of human MDA-MB-435 cells; assay type: functional; conditions: read-out: LC50 (the source's name)
[9] = biological target: DNA (cytosine-5)-methyltransferase 3B (Homo sapiens) (UniProt Q9UBC3); experiment: Binding affinity to DNMT3b in human PC3 cells cytoplasm at 5 uM after 6 hrs by antibody staining; assay type: cell-based; conditions: PC-3; method in brief: as §1
COLO 205 = experiment: Growth inhibition of human COLO205 cells assessed as cell growth at 1 nM relative to untreated control; assay type: functional; conditions: read-out: Activity
SF-268 = experiment: Growth inhibition of human SF268 cells assessed as cell growth at 100 nM relative to untreated control; assay type: functional; conditions: read-out: Activity
U-251 = experiment: Growth inhibition of human U251 cells assessed as cell growth at 1 uM relative to untreated control; assay type: functional; conditions: read-out: Activity
CCRF-CEM [10] = experiment: Growth inhibition of human CCRF-CEM cells assessed as cell growth at 1 nM relative to untreated control; assay type: functional; conditions: read-out: Activity
PC-3 = experiment: Decrease in DNA synthesis in human PC3 cells at 5 uM after 24 hrs by BrdU incorporation assay; assay type: functional, cell-based
Method in brief: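 PC-3 cells were seeded at 2 × 10⁴ cells/well and exposed to 5 μM compound or DMSO for 24 h. BrdU incorporation was read by chemiluminescent cell proliferation ELISA on a luminometer. Background without anti-BrdU-peroxidase was subtracted and values were normalized to untreated control. Values are mean ± SEM.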

SK-MEL-5 [11] = experiment: Growth inhibition of human SK-MEL-5 cells assessed as cell growth at 1 uM relative to untreated control; assay type: functional; conditions: read-out: Activity
MOLT-4 = experiment: Growth inhibition of human MOLT4 cells assessed as cell growth at 1 nM relative to untreated control; assay type: functional; conditions: read-out: Activity
SR = experiment: Growth inhibition of human SR cells assessed as cell growth at 1 nM relative to untreated control; assay type: functional; conditions: read-out: Activity
[12] = Growth inhibition of human […] cells assessed as cell growth at 10 nM relative to untreated control; assay type: functional; conditions: read-out: Activity
SNB-75 [13] = experiment: Growth inhibition of human SNB75 cells assessed as cell growth at 10 uM relative to untreated control; assay type: functional; conditions: read-out: Activity
786-0 = experiment: Growth inhibition of human 786-0 cells assessed as cell growth at 100 nM relative to untreated control; assay type: functional; conditions: read-out: Activity
UACC-257 = experiment: Growth inhibition of human UACC257 cells assessed as cell growth at 100 nM relative to untreated control; assay type: functional; conditions: read-out: Activity
SNB-19 = experiment: Growth inhibition of human SNB19 cells; assay type: functional
K562 = experiment: Growth inhibition of human K562 cells assessed as cell growth at 100 nM relative to untreated control; assay type: functional; conditions: read-out: Activity
HCT-116 = experiment: Growth inhibition of human HCT116 cells assessed as cell growth at 1 nM relative to untreated control; assay type: functional; conditions: read-out: Activity
Method in brief: (§2)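 Run externally at the National Cancer Institute as a 59-cell-line panel screen, with concentrations up to 100 μM. Growth was scored relative to control, where negative growth or total cell kill was possible. Data are in the Supporting Information.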

NCI/ADR-RES [14] = experiment: Growth inhibition of human NCI/ADR-RES cells assessed as cell growth at 1 uM relative to untreated control; assay type: functional; conditions: read-out: Activity
EKVX [15] = experiment: Growth inhibition of human EKVX cells; assay type: functional; method in brief: as §2
ACHN = experiment: Growth inhibition of human ACHN cells assessed as cell growth at 100 nM relative to untreated control; assay type: functional; conditions: read-out: Activity
LOX IMVI = experiment: Growth inhibition of human LOXIMVI cells; assay type: functional
HCT-15 = experiment: Growth inhibition of human HCT15 cells assessed as cell growth at 1 nM relative to untreated control; assay type: functional; conditions: read-out: Activity; method in brief: as §2
CCRF-CEM [16] = experiment: Growth inhibition of human CCRF-CEM cells assessed as cell growth at 100 nM relative to untreated control; assay type: functional; conditions: read-out: Activity
UACC-62 = experiment: Growth inhibition of human UACC62 cells assessed as cell growth at 10 nM relative to untreated control; assay type: functional; conditions: read-out: Activity
T47D = experiment: Growth inhibition of human T47D cells assessed as cell growth at 100 nM relative to untreated control; assay type: functional; conditions: read-out: Activity
A498 = experiment: Growth inhibition of human A498 cells; assay type: functional
EKVX [17] = experiment: Growth inhibition of human EKVX cells assessed as cell growth at 10 uM relative to untreated control; assay type: functional; conditions: read-out: Activity; method in brief: as §2
Malme-3M [18] = experiment: Growth inhibition of human MALME-3M cells; assay type: functional
NCI-H522 [19] = experiment: Growth inhibition of human NCI-H522 cells assessed as cell growth at 1 nM relative to untreated control; assay type: functional; conditions: read-out: Activity
SNB-75 [20] = experiment: Growth inhibition of human SNB75 cells assessed as cell growth at 1 uM relative to untreated control; assay type: functional; conditions: read-out: Activity
SK-OV-3 = experiment: Growth inhibition of human SKOV3 cells assessed as cell growth at 100 nM relative to untreated control; assay type: functional; conditions: read-out: Activity
SF-539 = experiment: Growth inhibition of human SF539 cells assessed as cell growth at 1 nM relative to untreated control; assay type: functional; conditions: read-out: Activity
[21] = read-out: LC50 (the source's name)

Compound `COc1ccc2c(c1)[nH]c1c(C)c(OS(=O)(=O)c3cccc4c(N(C)C)cccc34)ccc12` has a growth at 10 µM [1] of -2%, a growth at 10 µM (NCI-H522 [2]) of 37% and a growth at 0.1 µM (BT-549) of 93%. For the same compound, the Activity [3] was “Active”, the growth at 0.001 µM (M14) was 102% and the growth at 0.001 µM (NCI/ADR-RES [4]) was 107%. The growth at 0.01 µM (MDA-MB-435 [5]) was 95%, the growth at 1 µM (A549) was 31% and the growth at 0.1 µM (SK-MEL-5 [6]) was 91%. It also gave a growth at 1 µM (IGROV-1) of 59%, a growth at 1 µM (Malme-3M [7]) of 22% and a CC50 (MDA-MB-435 [8]) greater than 100 µM. The Activity [9] was “Active”, the growth at 0.001 µM (COLO 205) was 104% and the growth at 0.1 µM (SF-268) was 96%. For the same compound, the growth at 1 µM (U-251) was 25%, the growth at 0.001 µM (CCRF-CEM [10]) was 99% and the Activity (PC-3) was “Active”. The growth at 1 µM (SK-MEL-5 [11]) was -3%, the growth at 0.001 µM (MOLT-4) was 103% and the growth at 0.001 µM (SR) was 102%. For the same compound, the growth at 0.01 µM [12] was 58%, the growth at 10 µM (SNB-75 [13]) was -12% and the growth at 0.1 µM (786-0) was 105%. For the same compound, the growth at 0.1 µM (UACC-257) was 97%, the GI50 (SNB-19) was 7.88 µM and the TGI (SNB-19) was greater than 100 µM. For the same compound, the CC50 (SNB-19; [21]) was greater than 100 µM, the growth at 0.1 µM (K562) was 91% and the growth at 0.001 µM (HCT-116) was 100%. For the same compound, the growth at 1 µM (NCI/ADR-RES [14]) was 28%, the GI50 (EKVX [15]) was 5.44 µM and the TGI (EKVX [15]) was greater than 100 µM. For the same compound, the CC50 (EKVX [15]; [21]) was greater than 100 µM, the growth at 0.1 µM (ACHN) was 97% and the GI50 (LOX IMVI) was 48.4 µM. It also gave a TGI (LOX IMVI) greater than 100 µM, a CC50 (LOX IMVI; [21]) greater than 100 µM and a growth at 0.001 µM (HCT-15) of 98%. It also gave a growth at 0.1 µM (CCRF-CEM [16]) of 91%, a growth at 0.01 µM (UACC-62) of 83% and a growth at 0.1 µM (T47D) of 82%. It also gave a GI50 (A498) of 22.4 µM, a TGI (A498) of 60.2 µM and a CC50 (A498; [21]) greater than 100 µM. For the same compound, the growth at 10 µM (EKVX [17]) was 16%, the GI50 (Malme-3M [18]) was 3.62 µM and the TGI (Malme-3M [18]) was greater than 100 µM. The CC50 (Malme-3M [18]; [21]) was greater than 100 µM, the growth at 0.001 µM (NCI-H522 [19]) was 109% and the growth at 1 µM (SNB-75 [20]) was 24%. It also gave a growth at 0.1 µM (SK-OV-3) of 99% and a growth at 0.001 µM (SF-539) of 104%.

Reference: ChEMBL document CHEMBL1157638, “Fluorescent epigenetic small molecule induces expression of the tumor suppressor ras-association domain family 1A and inhibits human prostate xenograft” (J Med Chem, 2010)
